Source: ChEMBL document CHEMBL4689842, “EUbOPEN Chemogenomics Library wave 1” (2021)

Test system: U2OS
Assay: Multiplex assay against U2OS
Type: toxicity, cell-based
Details: human
Outline: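 Live cells carried four stains from seeding: Hoechst33342, BioTracker Green Microtubule Cytoskeleton Dye, MitoTracker Red and Annexin V Alexa Fluor 680. They were imaged on a CQ1 microscope at 37°C and 5% CO2 after compound addition. Using CellPathfinder machine-learning gating, cells were split into Hoechst high-intensity objects or normal cells, normal cells into healthy, pyknosed or fragmented nuclei, and pyknosed cells into mitotic or apoptotic; tubulin, mitochondrial-mass and membrane-permeability phenotypes are per cents of healthy-nucleus cells.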

[1] = 12 h, 1 µM, compound concentration 1 uM, replicate 1
[2] = 12 h, 1 µM, compound concentration 1 uM, replicate 2
[3] = 12 h, 10 µM, compound concentration 10 uM, replicate 1
[4] = 12 h, 10 µM, compound concentration 10 uM, replicate 2
[5] = 24 h, 1 µM, compound concentration 1 uM, replicate 1
[6] = 24 h, 1 µM, compound concentration 1 uM, replicate 2
[7] = 24 h, 10 µM, compound concentration 10 uM, replicate 1
[8] = 24 h, 10 µM, compound concentration 10 uM, replicate 2

C=CC(=O)Nc1cccc(Oc2nc(Nc3ccc(N4CCN(C)CC4)cc3OC)ncc2Cl)c1
Population Apoptotic (%) [1]: 67%
Population Fragmented Nuclei (%) [1]: 27%
Population Healthy Nuclei (%) [1]: 36%
Population Hoechst High Intensity Objects (%) [1]: 8%
Population Membrane Permeable-Phenotype (%) [1]: 17%
Population Mitochondria Different-Phenotype (%) [1]: 74%
Population Mitotic Cells (%) [1]: 32%
Population Normal (%) [1]: 92%
Population Pyknosed Nuclei (%) [1]: 36%
Population Tubulin-Different-Phenotype (%) [1]: 96%
Total Cell Count [1]: 140
Population Apoptotic (%) [2]: 73%
Population Fragmented Nuclei (%) [2]: 32%
Population Healthy Nuclei (%) [2]: 26%
Population Hoechst High Intensity Objects (%) [2]: 13%
Population Membrane Permeable-Phenotype (%) [2]: 19%
Population Mitochondria Different-Phenotype (%) [2]: 80%
Population Mitotic Cells (%) [2]: 26%
Population Normal (%) [2]: 86%
Population Pyknosed Nuclei (%) [2]: 41%
Population Tubulin-Different-Phenotype (%) [2]: 100%
Total Cell Count [2]: 107
Population Apoptotic (%) [3]: 58%
Population Fragmented Nuclei (%) [3]: 5%
Population Healthy Nuclei (%) [3]: 82%
Population Hoechst High Intensity Objects (%) [3]: 1%
Population Membrane Permeable-Phenotype (%) [3]: 35%
Population Mitochondria Different-Phenotype (%) [3]: 7%
Population Mitotic Cells (%) [3]: 41%
Population Normal (%) [3]: 98%
Population Pyknosed Nuclei (%) [3]: 12%
Population Tubulin-Different-Phenotype (%) [3]: 21%
Total Cell Count [3]: 152
Population Apoptotic (%) [4]: 25%
Population Fragmented Nuclei (%) [4]: 16%
Population Healthy Nuclei (%) [4]: 79%
Population Hoechst High Intensity Objects (%) [4]: 13%
Population Membrane Permeable-Phenotype (%) [4]: 43%
Population Mitochondria Different-Phenotype (%) [4]: 16%
Population Mitotic Cells (%) [4]: 75%
Population Normal (%) [4]: 86%
Population Pyknosed Nuclei (%) [4]: 4%
Population Tubulin-Different-Phenotype (%) [4]: 22%
Total Cell Count [4]: 113
Population Apoptotic (%) [5]: 91%
Population Fragmented Nuclei (%) [5]: 21%
Population Hoechst High Intensity Objects (%) [5]: 12%
Population Membrane Permeable-Phenotype (%) [5]: 70%
Population Mitochondria Different-Phenotype (%) [5]: 100%
Population Mitotic Cells (%) [5]: 8%
Population Normal (%) [5]: 87%
Population Pyknosed Nuclei (%) [5]: 61%
Total Cell Count [5]: 160
Population Apoptotic (%) [6]: 92%
Population Fragmented Nuclei (%) [6]: 35%
Population Healthy Nuclei (%) [6]: 17%
Population Hoechst High Intensity Objects (%) [6]: 14%
Population Membrane Permeable-Phenotype (%) [6]: 93%
Population Mitochondria Different-Phenotype (%) [6]: 93%
Population Mitotic Cells (%) [6]: 7%
Population Normal (%) [6]: 85%
Population Pyknosed Nuclei (%) [6]: 47%
Population Tubulin-Different-Phenotype (%) [6]: 100%
Total Cell Count [6]: 131
Population Apoptotic (%) [7]: 62%
Population Fragmented Nuclei (%) [7]: 5%
Population Healthy Nuclei (%) [7]: 89%
Population Hoechst High Intensity Objects (%) [7]: 3%
Population Membrane Permeable-Phenotype (%) [7]: 29%
Population Mitochondria Different-Phenotype (%) [7]: 9%
Population Mitotic Cells (%) [7]: 37%
Population Normal (%) [7]: 96%
Population Pyknosed Nuclei (%) [7]: 5%
Population Tubulin-Different-Phenotype (%) [7]: 18%
Total Cell Count [7]: 182
Population Apoptotic (%) [8]: 66%
Population Fragmented Nuclei (%) [8]: 10%
Population Healthy Nuclei (%) [8]: 84%
Population Hoechst High Intensity Objects (%) [8]: 16%
Population Membrane Permeable-Phenotype (%) [8]: 27%
Population Mitochondria Different-Phenotype (%) [8]: 17%
Population Mitotic Cells (%) [8]: 33%
Population Normal (%) [8]: 83%
Population Tubulin-Different-Phenotype (%) [8]: 17%
Total Cell Count [8]: 120

Cc1nc(N2CC[C@H](O)C2)ncc1-c1cc(C(F)(F)F)cc2[nH]ncc12
Population Apoptotic (%) [1]: 25%
Population Fragmented Nuclei (%) [1]: 2%
Population Healthy Nuclei (%) [1]: 93%
Population Hoechst High Intensity Objects (%) [1]: 3%
Population Membrane Permeable-Phenotype (%) [1]: 6%
Population Mitochondria Different-Phenotype (%) [1]: 24%
Population Mitotic Cells (%) [1]: 75%
Population Normal (%) [1]: 96%
Population Pyknosed Nuclei (%) [1]: 4%
Population Tubulin-Different-Phenotype (%) [1]: 22%
Total Cell Count [1]: 181
Population Apoptotic (%) [2]: 14%
Population Fragmented Nuclei (%) [2]: 4%
Population Healthy Nuclei (%) [2]: 89%
Population Hoechst High Intensity Objects (%) [2]: 11%
Population Membrane Permeable-Phenotype (%) [2]: 5%
Population Mitochondria Different-Phenotype (%) [2]: 28%
Population Mitotic Cells (%) [2]: 85%
Population Normal (%) [2]: 88%
Population Pyknosed Nuclei (%) [2]: 5%
Population Tubulin-Different-Phenotype (%) [2]: 19%
Total Cell Count [2]: 111
Population Apoptotic (%) [3]: 60%
Population Fragmented Nuclei (%) [3]: 6%
Population Healthy Nuclei (%) [3]: 88%
Population Hoechst High Intensity Objects (%) [3]: 1%
Population Membrane Permeable-Phenotype (%) [3]: 8%
Population Mitochondria Different-Phenotype (%) [3]: 22%
Population Mitotic Cells (%) [3]: 40%
Population Normal (%) [3]: 98%
Population Pyknosed Nuclei (%) [3]: 5%
Population Tubulin-Different-Phenotype (%) [3]: 26%
Total Cell Count [3]: 158
Population Apoptotic (%) [4]: 16%
Population Fragmented Nuclei (%) [4]: 9%
Population Healthy Nuclei (%) [4]: 84%
Population Hoechst High Intensity Objects (%) [4]: 12%
Population Membrane Permeable-Phenotype (%) [4]: 6%
Population Mitochondria Different-Phenotype (%) [4]: 31%
Population Mitotic Cells (%) [4]: 83%
Population Normal (%) [4]: 87%
Population Pyknosed Nuclei (%) [4]: 6%
Population Tubulin-Different-Phenotype (%) [4]: 41%
Total Cell Count [4]: 153
Population Apoptotic (%) [5]: 27%
Population Fragmented Nuclei (%) [5]: 1%
Population Healthy Nuclei (%) [5]: 94%
Population Hoechst High Intensity Objects (%) [5]: 1%
Population Membrane Permeable-Phenotype (%) [5]: 7%
Population Mitochondria Different-Phenotype (%) [5]: 25%
Population Mitotic Cells (%) [5]: 72%
Population Normal (%) [5]: 98%
Population Pyknosed Nuclei (%) [5]: 4%
Population Tubulin-Different-Phenotype (%) [5]: 24%
Total Cell Count [5]: 260
Population Apoptotic (%) [6]: 14%
Population Fragmented Nuclei (%) [6]: 3%
Population Healthy Nuclei (%) [6]: 92%
Population Hoechst High Intensity Objects (%) [6]: 6%
Population Membrane Permeable-Phenotype (%) [6]: 3%
Population Mitochondria Different-Phenotype (%) [6]: 24%
Population Mitotic Cells (%) [6]: 85%
Population Normal (%) [6]: 93%
Total Cell Count [6]: 121
Population Apoptotic (%) [7]: 27%
Population Fragmented Nuclei (%) [7]: 3%
Population Healthy Nuclei (%) [7]: 91%
Population Hoechst High Intensity Objects (%) [7]: 4%
Population Membrane Permeable-Phenotype (%) [7]: 5%
Population Mitochondria Different-Phenotype (%) [7]: 12%
Population Mitotic Cells (%) [7]: 72%
Population Normal (%) [7]: 95%
Population Pyknosed Nuclei (%) [7]: 4%
Population Tubulin-Different-Phenotype (%) [7]: 28%
Total Cell Count [7]: 173
Population Apoptotic (%) [8]: 21%
Population Fragmented Nuclei (%) [8]: 5%
Population Healthy Nuclei (%) [8]: 81%
Population Hoechst High Intensity Objects (%) [8]: 9%
Population Membrane Permeable-Phenotype (%) [8]: 13%
Population Mitochondria Different-Phenotype (%) [8]: 40%
Population Mitotic Cells (%) [8]: 78%
Population Normal (%) [8]: 90%
Population Pyknosed Nuclei (%) [8]: 12%
Population Tubulin-Different-Phenotype (%) [8]: 46%
Total Cell Count [8]: 141
